Measured values: ChEMBL document CHEMBL4765265, “4-Substituted picolinohydrazonamides as a new class of potential antitubercular agents” (Eur J Med Chem, 2020)
≈ marks a conversion by molar mass, not a printed value.

Assays:
[1] = system: Mycobacterium tuberculosis; assay: Antimycobacterial activity against Mycobacterium tuberculosis H37Rv; format: functional
In short: (§1)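 Classical test-tube successive twofold dilution in Youmans' modification of Proskauer and Beck liquid medium with 10% bovine serum. Inoculum from 14-day-old cultures. Compounds dissolved in ethylene glycol (stock 10 mg/mL), tested at […]. Incubation at 37 °C. MIC is the lowest concentration inhibiting growth relative to a compound-free tube. Isoniazid, pyrazinamide and rifampicin served as references.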

[2] = system: Mycobacterium tuberculosis; assay: Antimycobacterial activity against patient derived Mycobacterium tuberculosis Spec. 210; format: functional; in short: as §1
Staphylococcus aureus [3] = assay: Antibacterial activity against Staphylococcus aureus ATCC 6538 assessed as reduction in bacterial growth incubated for 24 hrs by broth microdilution assay; format: functional
In short: (§2)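 Twofold serial broth microdilution in Mueller-Hinton broth, supplemented with 5% lysed sheep blood for fastidious species. […]. Inoculum was set to 0.5 McFarland in 0.85% NaCl, giving a final 1.5 × 10⁶ CFU/mL. Plates were incubated 24 h at 35 °C. MIC was read visually as the lowest concentration with complete growth inhibition. Controls: 10% DMSO (final), growth and sterility. Triplicate.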

Candida albicans [4] = assay: Antifungal activity against Candida albicans ATCC […] assessed as reduction in fungal growth incubated for 48 hrs by broth microdilution assay; format: functional
In short: (§3)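 Yeasts were tested by twofold broth microdilution in Mueller-Hinton broth with 2% glucose at final concentrations of 0.98–1000 µg/mL. Inoculum was prepared from 0.5 McFarland suspensions in 0.85% NaCl, giving a final 5 × 10⁴ CFU/mL. Incubation was 48 h at 30 °C. MIC was the lowest concentration visually showing complete growth inhibition. Controls: 10% DMSO (final), growth and sterility. Triplicate.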

Escherichia coli = assay: Antibacterial activity against Escherichia coli ATCC 25922 assessed as reduction in bacterial growth incubated for 24 hrs by broth microdilution assay; format: functional; in short: as §2
Micrococcus luteus = assay: Antibacterial activity against Micrococcus luteus ATCC 10240 assessed as reduction in bacterial growth incubated for 24 hrs by broth microdilution assay; format: functional; in short: as §2
Bacillus cereus = assay: Antibacterial activity against Bacillus cereus ATCC 10876 assessed as reduction in bacterial growth incubated for 24 hrs by broth microdilution assay; format: functional; in short: as §2
Candida parapsilosis = assay: Antifungal activity against Candida parapsilosis ATCC 22019 assessed as reduction in fungal growth incubated for 48 hrs by broth microdilution assay; format: functional; conditions: Lodderomyces parapsilosis; in short: as §3
Staphylococcus aureus [5] = assay: Antibacterial activity against Staphylococcus aureus ATCC 43300 assessed as reduction in bacterial growth incubated for 24 hrs by broth microdilution assay; format: functional; in short: as §2
Pseudomonas aeruginosa = assay: Antibacterial activity against Pseudomonas aeruginosa ATCC 9027 assessed as reduction in bacterial growth incubated for 24 hrs by broth microdilution assay; format: functional; in short: as §2
[6] = system: Staphylococcus epidermidis; assay: Antibacterial activity against Staphylococcus epidermidis ATCC 12228 assessed as reduction in bacterial growth incubated for 24 hrs by broth microdilution assay; format: functional; in short: as §2
Klebsiella pneumoniae = assay: Antibacterial activity against Klebsiella pneumoniae ATCC 13883 assessed as reduction in bacterial growth incubated for 24 hrs by broth microdilution assay; format: functional; in short: as §2
Proteus mirabilis = assay: Antibacterial activity against Proteus mirabilis ATCC […] assessed as reduction in bacterial growth incubated for 24 hrs by broth microdilution assay; format: functional; in short: as §2
NHDF = assay: Cytotoxicity against human NHDF cells assessed as reduction in cell viability incubated for 72 hrs by MTT assay; format: cell-based
Streptococcus pyogenes = assay: Antibacterial activity against Streptococcus pyogenes ATCC 19615 assessed as reduction in bacterial growth incubated for 24 hrs by broth microdilution assay; format: functional; in short: as §2
Streptococcus mutans = assay: Antibacterial activity against Streptococcus mutans ATCC 25175 assessed as reduction in bacterial growth incubated for 24 hrs by broth microdilution assay; format: functional; in short: as §2
B16-F10 = assay: Cytotoxicity against mouse B16-F10 cells assessed as reduction in cell viability incubated for 72 hrs by MTT assay; format: cell-based; conditions: B16-F10, 72 h
Streptococcus pneumoniae = assay: Antibacterial activity against Streptococcus pneumoniae ATCC 49619 assessed as reduction in bacterial growth incubated for 24 hrs by broth microdilution assay; format: functional; in short: as §2
Staphylococcus aureus [7] = assay: Antibacterial activity against Staphylococcus aureus ATCC 25923 assessed as reduction in bacterial growth incubated for 24 hrs by broth microdilution assay; format: functional; in short: as §2
Candida albicans [8] = assay: Antifungal activity against Candida albicans ATCC 2091 assessed as reduction in fungal growth incubated for 48 hrs by broth microdilution assay; format: functional; in short: as §3
Bacillus subtilis = assay: Antibacterial activity against Bacillus subtilis ATCC 6633 assessed as reduction in bacterial growth incubated for 24 hrs by broth microdilution assay; format: functional; in short: as §2

With `N/C(=N\NC(=S)N1CCCCC1)c1cc(Sc2ccccc2)ccn1` the MIC [1] was 12.5 µg/mL (≈ 33.6 µM) and the MIC [2] was 12.5 µg/mL (≈ 33.6 µM).
`N/C(=N\NC(=S)N1CCCC1)c1cc(N2CCCC2)ccn1` showed an MIC [1] of 6.25 µg/mL (≈ 19.6 µM) and an MIC [2] of 6.25 µg/mL (≈ 19.6 µM).
With `N/C(=N\NC(=S)N1CCN(c2ccccc2)CC1)c1cc(Sc2ccccc2)ccn1` the MIC [1] was 25 µg/mL (≈ 55.7 µM) and the MIC [2] was 25 µg/mL (≈ 55.7 µM).
`N/C(=N\NC(=S)N1CCCCC1)c1cc(N2CCCC2)ccn1` gave an MIC [1] of 6.25 µg/mL (≈ 18.8 µM) and an MIC [2] of 6.25 µg/mL (≈ 18.8 µM).
Compound `N/C(=N\NC(=S)N1CCCCC1)c1cc(Oc2ccccc2)ccn1` has an MIC [1] of 12.5 µg/mL (≈ 35.2 µM) and an MIC [2] of 12.5 µg/mL (≈ 35.2 µM).
In the case of `N/C(=N\NC(=S)N1CCN(c2ccccc2)CC1)c1cc(Oc2ccccc2)ccn1`, the MIC [1] is reported as 25 µg/mL (≈ 57.8 µM) and the MIC [2] is reported as 25 µg/mL (≈ 57.8 µM).
In the case of `N/C(=N\NC(=S)N1CCN(c2ccccc2)CC1)c1cc(N2CCN(c3ccccc3)CC2)ccn1`, the MIC [1] is reported as 25 µg/mL (≈ 49.9 µM) and the MIC [2] is reported as 25 µg/mL (≈ 49.9 µM).
`N/C(=N\NC(=S)N1CCCCC1)c1cc(N2CCOCC2)ccn1` gave an MIC [1] of 6.25 µg/mL (≈ 17.9 µM) and an MIC [2] of 6.25 µg/mL (≈ 17.9 µM).
In the case of `N/C(=N\NC(=S)N1CCOCC1)c1cc(N2CCOCC2)ccn1`, the MIC (Staphylococcus aureus [3]) is reported as 15.6 µg/mL (≈ 44.5 µM), the MIC (Candida albicans [4]) is reported as 31.3 µg/mL (≈ 89.3 µM) and the MIC (Escherichia coli) is reported as > 1000 µg/mL. The MIC (Micrococcus luteus) was 7.8 µg/mL (≈ 22.3 µM), the MIC (Bacillus cereus) was 31.3 µg/mL (≈ 89.3 µM) and the MIC (Candida parapsilosis) was 31.3 µg/mL (≈ 89.3 µM). For the same compound, the MIC (Staphylococcus aureus [5]) was 15.6 µg/mL (≈ 44.5 µM), the MIC (Pseudomonas aeruginosa) was > 1000 µg/mL and the MIC [6] was 15.6 µg/mL (≈ 44.5 µM). The MIC (Klebsiella pneumoniae) was 31.3 µg/mL (≈ 89.3 µM), the MIC (Proteus mirabilis) was > 1000 µg/mL and the IC50 (NHDF) was “Not Active”. It also gave an MIC (Streptococcus pyogenes) of 1000 µg/mL (≈ 2850 µM), an MIC [1] of 3.1 µg/mL (≈ 8.85 µM) and an MIC (Streptococcus mutans) of 1000 µg/mL (≈ 2850 µM). For the same compound, the IC50 (B16-F10) was 17.8 µg/mL (≈ 50.9 µM), the MIC (Streptococcus pneumoniae) was > 1000 µg/mL and the MIC [2] was 3.1 µg/mL (≈ 8.85 µM). It also gave an MIC (Staphylococcus aureus [7]) of 15.6 µg/mL (≈ 44.5 µM), an MIC (Candida albicans [8]) of 31.3 µg/mL (≈ 89.3 µM) and an MIC (Bacillus subtilis) of 31.3 µg/mL (≈ 89.3 µM).
With `N/C(=N\NC(=S)N1CCCC1)c1cc(Sc2ccccc2)ccn1` the MIC [1] was 6.25 µg/mL (≈ 17.5 µM) and the MIC [2] was 6.25 µg/mL (≈ 17.5 µM).
`N/C(=N\NC(=S)N1CCCCC1)c1cc(N2CCN(c3ccccc3)CC2)ccn1` was tested, and the MIC [1] was 25 µg/mL (≈ 59 µM) and the MIC [2] was 25 µg/mL (≈ 59 µM).
For `N/C(=N\NC(=S)N1CCCC1)c1cc(N2CCOCC2)ccn1`, the MIC [1] was 6.25 µg/mL (≈ 18.7 µM) and the MIC [2] was 6.25 µg/mL (≈ 18.7 µM).
`N/C(=N\NC(=S)N1CCOCC1)c1cc(N2CCN(c3ccccc3)CC2)ccn1` was tested, and the MIC [1] was 6.25 µg/mL (≈ 14.7 µM) and the MIC [2] was 6.25 µg/mL (≈ 14.7 µM).
With `N/C(=N\NC(=S)N1CCCC1)c1cc(N2CCN(c3ccccc3)CC2)ccn1` the MIC [1] was 12.5 µg/mL (≈ 30.5 µM) and the MIC [2] was 12.5 µg/mL (≈ 30.5 µM).
Work on `N/C(=N\NC(=S)N1CCN(c2ccccc2)CC1)c1cc(N2CCOCC2)ccn1` yielded an MIC [1] of 6.25 µg/mL (≈ 14.7 µM) and an MIC [2] of 6.25 µg/mL (≈ 14.7 µM).
Compound `N/C(=N\NC(=S)N1CCN(c2ccccc2)CC1)c1cc(N2CCCC2)ccn1` has an MIC [1] of 6.25 µg/mL (≈ 15.3 µM) and an MIC [2] of 6.25 µg/mL (≈ 15.3 µM).
Compound `O=C(O)c1cn(C2CC2)c2cc(N3CCNCC3)c(F)cc2c1=O` [CIPROFLOXACIN] has an MIC (Staphylococcus aureus [3]) of 0.24 µg/mL (≈ 0.724 µM), an MIC (Micrococcus luteus) of 0.98 µg/mL (≈ 2.96 µM) and an MIC (Bacillus cereus) of 0.12 µg/mL (≈ 0.362 µM). The MIC (Staphylococcus aureus [5]) was 0.24 µg/mL (≈ 0.724 µM), the MIC [6] was 0.49 µg/mL (≈ 1.48 µM) and the MIC (Klebsiella pneumoniae) was 0.12 µg/mL (≈ 0.362 µM). The MIC (Proteus mirabilis) was 0.03 µg/mL (≈ 0.0905 µM), the MIC (Staphylococcus aureus [7]) was 0.49 µg/mL (≈ 1.48 µM) and the MIC (Bacillus subtilis) was 0.03 µg/mL (≈ 0.0905 µM).
Compound `OC(Cn1cncn1)(Cn1cncn1)c1ccc(F)cc1F` [FLUCONAZOLE] has an MIC (Candida parapsilosis) of 1.95 µg/mL (≈ 6.37 µM).
With `NNC(=O)c1ccncc1` [ISONIAZID] the MIC [1] was 3.1 µg/mL (≈ 22.6 µM) and the MIC [2] was 12.5 µg/mL (≈ 91.1 µM).
`NC(=O)c1cnccn1` [PYRAZINAMIDE] was tested, and the MIC [1] was 25 µg/mL (≈ 203 µM) and the MIC [2] was > 400 µg/mL.
Compound `CN[C@H](CC(C)C)C(=O)N[C@H]1C(=O)N[C@@H](CC(N)=O)C(=O)N[C@H]2C(=O)N[C@H]3C(=O)N[C@H](C(=O)N[C@H](C(=O)O)c4cc(O)cc(O)c4-c4cc3ccc4O)[C@H](O)c3ccc(c(Cl)c3)Oc3cc2cc(c3O[C@@H]2O[C@H](CO)[C@@H](O)[C@H](O)[C@H]2O[C@H]2C[C@](C)(N)[C@H](O)[C@H](C)O2)Oc2ccc(cc2Cl)[C@H]1O` [VANCOMYCIN] has an MIC (Staphylococcus aureus [3]) of 0.49 µg/mL (≈ 0.338 µM), an MIC (Micrococcus luteus) of 0.12 µg/mL (≈ 0.0828 µM) and an MIC (Bacillus cereus) of 0.98 µg/mL (≈ 0.676 µM). The MIC (Staphylococcus aureus [5]) was 0.49 µg/mL (≈ 0.338 µM), the MIC [6] was 0.98 µg/mL (≈ 0.676 µM) and the MIC (Streptococcus pyogenes) was 0.24 µg/mL (≈ 0.166 µM). For the same compound, the MIC (Streptococcus mutans) was 0.98 µg/mL (≈ 0.676 µM), the MIC (Streptococcus pneumoniae) was 0.24 µg/mL (≈ 0.166 µM) and the MIC (Staphylococcus aureus [7]) was 0.98 µg/mL (≈ 0.676 µM). The MIC (Bacillus subtilis) was 0.24 µg/mL (≈ 0.166 µM).
